Test results as given in ChEMBL document CHEMBL4028848, “Discovery of N-{4-[5-(4-Fluorophenyl)-3-methyl-2-methylsulfanyl-3H-imidazol-4-yl]-pyridin-2-yl}-acetamide (CBS-3595), a Dual p38α MAPK/PDE-4 Inhibitor with Activity against TNFα-Related Diseases” (J Med Chem, 2017).
Active and inactive are the calls of the source. The rule behind the calls is not given here.

Experiments:
Rattus norvegicus [1] = assay: Antiarthritic activity in Lewis rat assessed as change in paw volume at 50 mg/kg, po qd administered for 10 days; assay type: functional, organism-based
Method in brief: (§1)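 Collagen-induced arthritis in male Lewis rats (5–6 per group). Groups received vehicle, dexamethasone 1 mg/kg, test item 50 mg/kg once daily, or 25 mg/kg twice daily for 10 days. Body weight, arthritic score and paw volume were monitored, and serum COMP was measured at the end.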

[2] = Tmax in mongrel dog at 30 mg/kg, po by LC-MS/MS analysis; assay type: ADME, organism-based, Canis lupus familiaris; conditions: in vivo
[3] = Cmax in cynomolgus monkey at 20 mg/kg, po measured on day 1 and 27 post dose by LC-MS/MS analysis; assay type: ADME, organism-based, Macaca fascicularis; design: dose 20 mg/kg, route oral; conditions: in vivo
Method in brief: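 Within a 4-week oral toxicity study, Cynomolgus monkeys received 6, 12 or 20 mg/kg daily. Blood was sampled from 0.5 to 24 h post dose on days 1 and 27. Tmax, Cmax, T1/2 and AUC0–24 came from individual profiles of parent and metabolite.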

Rattus norvegicus [4] = assay: Toxicity in Sprague-Dawley rat assessed as increase in piloerection at 150 mg/kg, po administered via gavage for daily 28 days followed by 2 weeks off without dosing; assay type: organism-based; conditions: in vivo
[5] = Drug metabolism in human primary hepatocytes assessed as CBS-3728 formation at 10 to 100 uM; assay type: ADME, cell-based, Hepatocyte
[6] = Half life in mongrel dog at 30 mg/kg, po by LC-MS/MS analysis; assay type: ADME, organism-based, Canis lupus familiaris; conditions: in vivo
Method in brief: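 Oral single-dose PK; plasma concentrations of parent and metabolite measured. Dogs: blood sampled 0.25 to 24 h after dosing. Humans: healthy subjects, placebo-controlled single-blind randomized consecutive dosing, plasma sampled predose and 0.25–36 h post dose. 10 mg also given fasting and fed in crossover. Parameters derived from individual concentration–time profiles.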

[7] = Drug metabolism in cynomolgus monkey liver microsomes assessed as 4-(4-(4-fluorophenyl)-1-methyl-2-(methylsulfonyl)-1H-imidazol-5-yl)pyridin-2-amine formation at 10 to 100 uM; assay type: ADME, Macaca fascicularis, microsome
Method in brief: (§2)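 Test compound incubated at 10, 30 and 100 μM with liver microsomes from rat, Cynomolgus monkey or human, and metabolites monitored.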

Rattus norvegicus [8] = assay: In vivo inhibition of P38 MAPKalpha in Lewis rat assessed as decrease in LPS-stimulated TNFalpha level in serum at 10 mg/kg, po pretreated for 5 hrs followed by LPS addition measured after 1.5 hrs post dose; assay type: functional, organism-based
Method in brief: (§3)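 Lewis rats, n = 8/group: females dosed orally at 10 mg/kg at −1, −3 or −5 h relative to LPS challenge, plus one male group dosed at −1 h. Male and female vehicle controls were given at −1 h. Serum TNFα was measured after LPS and compared with vehicle.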

[9] = Toxicity in Sprague-Dawley rat administered via oral gavage measured for 14 days; conditions: in vivo
[10] = AUC (0 to infinity) in male Sprague-Dawley rat at 30 mg/kg, po by LC-MS/MS analysis; assay type: ADME, organism-based; design: dose 30 mg/kg, time infinity, route oral; conditions: in vivo
Method in brief: (§4)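 Rats of each sex received a single oral dose of 30 mg/kg. Plasma concentration–time profiles of parent were determined separately for females and males.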

[11] = Cmax in female Sprague-Dawley rat at 30 mg/kg, po by LC-MS/MS analysis; assay type: ADME, organism-based; design: dose 30 mg/kg, route oral; conditions: in vivo
[12] = Tmax in Beagle dog at 40 mg/kg, po by LC-MS/MS analysis; assay type: ADME, organism-based, Canis lupus familiaris; conditions: in vivo
[13] = Half life in male Sprague-Dawley rat at 30 mg/kg, po by LC-MS/MS analysis; assay type: ADME, organism-based; conditions: in vivo
[14] = AUC (0 to infinity) in female Sprague-Dawley rat at 30 mg/kg, po by LC-MS/MS analysis; assay type: ADME, organism-based; design: dose 30 mg/kg, time infinity, route oral; conditions: in vivo; method in brief: as §4
Cynomolgus monkey [15] = assay: Toxicity in cynomolgus monkey assessed as effect on mean blood preasure at 6 to 20 mg/kg, po; assay type: organism-based, Macaca fascicularis; conditions: in vivo
Cynomolgus monkey [16] = assay: Toxicity in cynomolgus monkey assessed as induction of trchycardia at 6 to 20 mg/kg, po measured after 0.5 to 6 hrs post dose; assay type: organism-based, Macaca fascicularis; conditions: in vivo
[17] = Drug metabolism in human urine assessed as 4-(4-(4-fluorophenyl)-1-methyl-2-(methylsulfinyl)-1H-imidazol-5-yl)pyridin-2-amine formation at 10 to 50 mg, po administered as single dose after 36 hrs; assay type: ADME, organism-based; conditions: in vivo
Method in brief: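 Healthy subjects, single oral dose. Urine collected at 0–6, 6–12, 12–24 and 24–36 h post dose and analysed for parent and metabolite. Excreted amount expressed relative to administered dose.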

Rattus norvegicus [18] = assay: In vivo inhibition of P38 MAPKalpha in Lewis rat assessed as decrease in LPS-stimulated TNFalpha level in serum at 10 mg/kg, po pretreated for 3 hrs followed by LPS addition measured after 1.5 hrs post dose; assay type: functional, organism-based; method in brief: as §3
Mus musculus = assay: Antiarthritic activity in human TNF transgenic mouse model assessed as reduction in paw swelling at 20 to 50 mg/kg/day, po for 10 weeks; assay type: functional, organism-based
Method in brief: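 Heterozygous human TNF transgenic mice (8 per group) were dosed orally for ten weeks with 20 or 50 mg/kg/day as a methylcellulose suspension, alongside vehicle and infliximab i.p. controls. Joint swelling and grip strength were scored weekly, and hind paws were examined histologically at the end.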

Rattus norvegicus [19] = assay: Toxicity in single po dosed rat assessed as effect on respiratory rate at 30 mg/kg, po administered as single dose; assay type: organism-based; conditions: in vivo
Rattus norvegicus [20] = assay: In vivo inhibition of P38 MAPKalpha in Sprague-Dawley rat assessed as decrease in LPS-stimulated TNFalpha level in serum at 3 mg/kg, po pretreated for 1 hr followed by LPS addition measured after 2 hrs relative to control; assay type: functional
Rattus norvegicus [21] = assay: Antiarthritic activity in Lewis rat assessed as decrease in collagen-induced arthritic score at 50 mg/kg, po qd administered for 10 days; assay type: functional, organism-based; method in brief: as §1
Rattus norvegicus [22] = assay: Toxicity in Sprague-Dawley rat assessed as piloerection at 2000 mg/kg, po administered via gavage measured on day 1 and 2; assay type: organism-based; conditions: in vivo
Homo sapiens = assay: Toxicity in human assessed as effect on blood pressure at 50 mg, po administered as single dose; assay type: organism-based; conditions: in vivo
Canis familiaris [23] = assay: AUC (0 to t) in Beagle dog assessed as 4-(4-(4-fluorophenyl)-1-methyl-2-(methylsulfinyl)-1H-imidazol-5-yl)pyridin-2-amine level at 40 mg/kg, po by LC-MS/MS analysis; assay type: ADME, organism-based, Canis lupus familiaris; conditions: in vivo
Method in brief: (§5)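 Toxicokinetics from a maximum-tolerated-dose study in four Beagle dogs given 40 mg/kg orally. Plasma levels of both parent and its predominant metabolite were monitored.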

[24] = molecular target: Mitogen-activated protein kinase 1 (Homo sapiens) (UniProt P28482); assay: Inhibition of MAPK2 (unknown origin) at 10 uM
Liver = assay: Drug level in human liver microsomes treated with CBS-3595 at 10 to 100 uM; assay type: ADME, microsome; method in brief: as §2
[25] = molecular target: Mitogen-activated protein kinase 1 (Homo sapiens) (UniProt P28482); assay: Inhibition of MAPK1 (unknown origin) at 10 uM
[26] = molecular target: Casein kinase I isoform delta (Homo sapiens) (UniProt P48730); assay: Inhibition of CK1delta (unknown origin) at 3 uM relative to control
Canis familiaris [27] = assay: Cmax in Beagle dog assessed as 4-(4-(4-fluorophenyl)-1-methyl-2-(methylsulfinyl)-1H-imidazol-5-yl)pyridin-2-amine level at 40 mg/kg, po by LC-MS/MS analysis; assay type: ADME, organism-based, Canis lupus familiaris; design: dose 40 mg/kg, route oral; conditions: in vivo; method in brief: as §5
Canis familiaris [28] = assay: Tmax in Beagle dog assessed as 4-(4-(4-fluorophenyl)-1-methyl-2-(methylsulfinyl)-1H-imidazol-5-yl)pyridin-2-amine level at 40 mg/kg, po by LC-MS/MS analysis; assay type: ADME, organism-based, Canis lupus familiaris; conditions: in vivo
[29] = Drug level in cynomolgus monkey liver microsomes treated with CBS-3595 at 10 to 100 uM; assay type: ADME, Macaca fascicularis, microsome; method in brief: as §2

Mitogen-activated protein kinase 1 (Homo sapiens), sequence (P28482 whole entry, canonical isoform): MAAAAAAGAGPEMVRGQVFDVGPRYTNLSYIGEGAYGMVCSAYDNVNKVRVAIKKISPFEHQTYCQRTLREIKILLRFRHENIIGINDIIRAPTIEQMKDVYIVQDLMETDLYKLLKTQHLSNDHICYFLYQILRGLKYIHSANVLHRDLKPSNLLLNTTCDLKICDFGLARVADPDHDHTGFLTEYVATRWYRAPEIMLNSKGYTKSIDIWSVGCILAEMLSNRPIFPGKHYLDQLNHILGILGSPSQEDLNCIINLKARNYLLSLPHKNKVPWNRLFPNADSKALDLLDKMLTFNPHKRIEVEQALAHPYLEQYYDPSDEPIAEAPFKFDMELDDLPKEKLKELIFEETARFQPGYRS
Casein kinase I isoform delta (Homo sapiens), sequence (P48730 whole entry, looked up, canonical isoform): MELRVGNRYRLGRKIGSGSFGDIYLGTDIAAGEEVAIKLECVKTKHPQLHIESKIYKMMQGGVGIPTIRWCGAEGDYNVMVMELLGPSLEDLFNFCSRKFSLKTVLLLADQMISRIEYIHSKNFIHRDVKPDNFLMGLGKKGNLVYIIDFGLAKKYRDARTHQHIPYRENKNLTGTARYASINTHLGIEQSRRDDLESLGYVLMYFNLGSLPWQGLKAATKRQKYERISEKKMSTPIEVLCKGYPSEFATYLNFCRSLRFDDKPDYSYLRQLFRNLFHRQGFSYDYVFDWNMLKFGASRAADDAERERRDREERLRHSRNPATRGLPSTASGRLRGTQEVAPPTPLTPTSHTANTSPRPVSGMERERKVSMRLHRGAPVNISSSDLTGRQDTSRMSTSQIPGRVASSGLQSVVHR

SMILES: CC(=O)Nc1cc(-c2c(-c3ccc(F)cc3)nc([S+](C)[O-])n2C)ccn1 (configuration not stated)
- Activity (Rattus norvegicus [1]): inactive
- Tmax [2]: 2 h
- Cmax [3]: 8.4 µM
- Activity (Rattus norvegicus [4]): Toxic
- Drug metabolism [5]: Metabolite_Detected
- half-life [6]: 3.85 h
- Drug metabolism [7]: Metabolite_Detected
- inhibition (Rattus norvegicus [8]): Active
- MTD at 336 h [9]: 150 mg/kg
- AUC(0-inf) [10]: 29.8 µM·h
- Cmax [11]: 4.8 µM
- Tmax [12]: 1.5 h
- half-life [13]: 1.8 h
- AUC(0-inf) [14]: 40.9 µM·h
- Activity (Cynomolgus monkey [15]): Non-Toxic
- Activity (Cynomolgus monkey [16]): Toxic
- Drug excretion [17]: 6 %ID
- inhibition (Rattus norvegicus [18]): Active
- Activity (Mus musculus): Active
- Activity (Rattus norvegicus [19]): Non-Toxic
- inhibition in vivo at 3 mg/kg (Rattus norvegicus [20]): 88%
- Activity (Rattus norvegicus [21]): Active
- Activity (Rattus norvegicus [22]): Toxic
- Activity (Homo sapiens): Non-Toxic

SMILES: Cn1c([S+](C)[O-])nc(-c2ccc(F)cc2)c1-c1ccnc(N)c1 (configuration not stated)
- AUCt (Canis familiaris [23]): 86.5 µM·h
- inhibition [24]: inactive
- Drug metabolism (Liver): Metabolite_Detected
- inhibition [25]: inactive
- inhibition [26]: 88%
- Cmax (Canis familiaris [27]): 5.1 µM
- Tmax (Canis familiaris [28]): 4 h
- Drug metabolism [29]: Metabolite_Detected
